Only some compounds are listed: those with a hit (about 6% of all), similar ones and a draw of the others.
H69AR inhibit – blocks growth of human H69AR lung tumor cells; H69AR lung tumor viability, ATP luminescence, 72 h; stronger effect = lower value; viability, % at 10 µM; hit rate 6% among 85,000;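 active means viability at or below 40%; inactive means viability above 40%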;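 further: multidrug resistant small cell line overexpressing MRP-1 efflux transporter; 100% = mean luminescence of untreated control wells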
F-actin modifier – cytoskeleton assembly modification; HUVEC TNFa F-actin phalloidin imaging, high content; inhibition, % at 2 µM; hit rate 0.18% among 91,000; AID 836;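 active means inhibition above the batch mean plus 3 SD and confirmed as a hit by visual image inspection, cut at about 30% in these data, passing the limit was not always enough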
Jurkat viability – cytotoxicity toward Jurkat cells. inhibition, % at 4 µM. hit rate 1.2% among 56,000. Jurkat E6.1 viability, ATP luminescence, 48 h;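 active means inhibition above the mean inhibition of all tested compounds plus 3 SD, cut at about 28% in these data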
Fibroblast inh – blocks proliferation of human lung fibroblasts; hit rate 1.1% among 85,000; viability, % at 10 µM; LL 47 human lung fibroblast viability, ATP luminescence; stronger effect = lower value; AID 719;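 active means viability at or below 50% in the single dose screen; inactive means viability above 50%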;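 further: compound exposure lasted 72 h before the ATP readout; 100% = median luminescence of untreated cell-only wells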
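Material: Human LL 47 lung fibroblast cells | Input: 1,150 cells/well | Buffer or medium: IMEM plus 15% FBS | Compound dosing: 0.1% DMSO in all compound wells | Times: Overnight cell rest, 72 h compound treatment at 37 °C | Signal: CellTiter-Glo luminescence measuring cellular ATP | Measure: % viability versus median cells-only luminescence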
PTK2B oligo ant – antagonists of human Pyk2 oligomerization. Q293 cells, Pyk2 FERM NanoBiT luminescence; stronger effect = lower value. z-score (the deposit names both 25 µM and 10 µM). Q14289. hit rate 0.83% among 99,000;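 active means Z-score of -3 or lower, scaled per plate to the spread of control and sample wells; inactive means z-score above -3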;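 further: negative z-score means lost luminescence so less FERM oligomerization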
Target sequence (Q14289 whole entry, looked up): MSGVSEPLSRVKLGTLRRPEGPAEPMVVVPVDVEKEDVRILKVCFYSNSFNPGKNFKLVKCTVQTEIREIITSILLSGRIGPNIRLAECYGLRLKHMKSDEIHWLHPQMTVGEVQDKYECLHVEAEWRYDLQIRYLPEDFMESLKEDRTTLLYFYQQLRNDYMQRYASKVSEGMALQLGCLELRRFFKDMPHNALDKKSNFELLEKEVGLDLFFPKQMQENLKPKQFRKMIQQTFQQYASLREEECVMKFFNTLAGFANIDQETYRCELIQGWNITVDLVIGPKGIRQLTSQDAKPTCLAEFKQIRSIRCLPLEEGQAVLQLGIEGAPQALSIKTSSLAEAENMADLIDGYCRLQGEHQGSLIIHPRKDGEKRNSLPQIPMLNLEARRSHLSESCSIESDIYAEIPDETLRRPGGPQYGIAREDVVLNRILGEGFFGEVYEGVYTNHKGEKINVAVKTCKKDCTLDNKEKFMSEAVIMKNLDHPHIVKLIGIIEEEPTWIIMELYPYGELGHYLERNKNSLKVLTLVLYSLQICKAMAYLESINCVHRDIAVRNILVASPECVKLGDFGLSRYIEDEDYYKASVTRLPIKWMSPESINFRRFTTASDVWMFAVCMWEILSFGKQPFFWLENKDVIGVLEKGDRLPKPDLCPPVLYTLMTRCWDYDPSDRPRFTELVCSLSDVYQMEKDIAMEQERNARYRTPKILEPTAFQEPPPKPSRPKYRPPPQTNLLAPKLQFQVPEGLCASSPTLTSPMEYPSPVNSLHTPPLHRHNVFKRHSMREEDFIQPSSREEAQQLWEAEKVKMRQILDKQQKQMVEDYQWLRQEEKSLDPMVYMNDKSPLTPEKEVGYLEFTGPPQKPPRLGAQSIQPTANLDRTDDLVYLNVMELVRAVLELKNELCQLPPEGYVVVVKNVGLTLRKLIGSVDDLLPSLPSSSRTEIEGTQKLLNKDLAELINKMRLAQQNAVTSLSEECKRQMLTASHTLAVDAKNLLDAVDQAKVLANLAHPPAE
HUVEC inhibit – human endothelial cell proliferation inhibition | HUVEC proliferation, CellTiter-Glo luminescence, 72 h; stronger effect = lower value | viability, % at 10 µM (by protocol) | hit rate 1.1% among 86,000 | AID 648;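 active means viability at or below 30%; inactive means viability above 30%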;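 further: 100% = median luminescence of DMSO-only cell control wells on each plate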
The depositor's hits bear a star; nt = no result shown.

SMILES	H69AR inhibit	F-actin modifier	Jurkat viability	Fibroblast inh	PTK2B oligo ant	HUVEC inhibit
O=C(CN1CCN(Cc2ccccc2)CC1)N1CCCc2c1c(=O)oc1ccc(O)cc21	7.6*	37	3	82	-2	31
COc1ccc(N=C2C(=O)Nc3c(C)cccc32)cc1	74	-18	6	99	-2.1	82
COc1cc(-c2nc(-c3ccc(NC(=O)c4ccc5c(c4)OCO5)cc3)no2)cc(OC)c1OC	13*	-5	5	73	1.5	28*
O=C(Nc1cccc(Cl)c1)N1CCN2C(=O)c3ccccc3C12c1ccccc1 (centres undefined)	85	9	nt	82	-3.2*	82
Cc1nc2ccc(NS(=O)(=O)c3c(C)c(C)cc(C)c3C)cc2s1	16*	2	nt	96	-1.8	87
O=C1CSC(=S)N1CC1CCCO1 (centres undefined)	20*	11	4	93	-0.32	95
O=C(Oc1ccnc2cc(Cl)ccc12)N1CCCCCC1	26*	nt	10	88	2.1	114
Cc1ccc(Cl)cc1N1CCN(Cc2nc3c(c(=O)[nH]c(=O)n3C)n2CCc2ccccc2)CC1	4.3*	-11	3	18*	0.46	37
O=c1cc(N2CCN(c3ccc(F)cc3)CC2)[nH]c(=O)n1C1CCCCC1	35*	nt	5	84	-0.81	60
Cc1nn(C)c(C)c1NC(=O)CCSc1nc(-c2ccco2)cc(C(F)(F)F)n1	nt	17	4	nt	-0.02	nt
COc1cc(C)c(CNc2cccc(C)c2)cc1C	113	7	nt	101	0.2	104
CCOC(=O)N1CCN(S(=O)(=O)c2ccc(C(=O)Nc3ccc4c(c3)C(=O)NC4=O)cc2)CC1	nt	nt	nt	nt	0.96	nt
CC1CCCCN1C(=O)CSc1nnc(-c2c[nH]c3ccccc23)o1 (centres undefined)	22*	nt	-8	101	-1.4	102
COc1cc(/C=C(/C(=O)c2cccs2)c2nc3ccccc3[nH]2)cc(OC)c1O	2.6*	14	nt	19*	-0.14	102
Cc1n[nH]c(C)c1CCc1nc2c3ccccc3nc(SCC(=O)Nc3ccccc3F)n2n1	81	2	nt	99	-1.2	98
O=C(COC(=O)c1ccccn1)Nc1ccc(S(=O)(=O)N2CCOCC2)cc1	89	18	nt	99	1.8	97
COc1ccc(NC(=O)c2ccco2)cc1NC(=O)c1c(F)c(F)c(OC)c(F)c1F	92	14	3	87	0.23	75
COC(=O)C1CCN(C(=O)COc2cc3sc(C)nc3c3sccc23)CC1	35*	-5	6	99	-0.89	89
COCCCNC(=O)c1ccc(Cn2c(=O)c3ccccc3n(Cc3ccccc3C#N)c2=O)cc1	18*	10	nt	72	-0.38	56
CC(=O)OCCCN1c2ccccc2Nc2nnc(-c3ccccc3)cc21	39*	-6	nt	88	-2.8	67
CCS(=O)(=O)N1CCCC(C(=O)NCCc2ccccc2)C1 (centres undefined)	100	-7	nt	104	0.09	86
Cc1ccc2[nH]c(=O)c(CN(CCCN(C)C)C(=O)Nc3ccc(Cl)cc3)cc2c1	3.0*	11	nt	64	0.26	62
CCN(CC)c1ccc2cc(-c3nc4ccccc4n3C)c(=O)oc2c1	20*	-23	99*	51	-1.4	21*
COc1ccc(C(=O)N/N=C/c2ccc3cccc(OCc4ccccc4)c3n2)cc1	nt	-21	nt	nt	-4*	nt
COc1ccc(C2=NOC(C(=O)NCc3ccco3)C2)cc1 (centres undefined)	25*	-5	nt	81	0.49	57
SMILES	H69AR inhibit	F-actin modifier	Jurkat viability	Fibroblast inh	PTK2B oligo ant	HUVEC inhibit
NC(=O)C1(N2CCCCC2)CCN(S(=O)(=O)c2cc(Cl)ccc2Cl)CC1	92	13	-2	99	nt	98
O=C(Oc1ccc(Cl)c2cccnc12)N1CCOCC1	nt	-6	1	nt	0.24	nt
COc1cc(CNc2cc(C)ccc2C)cc(OC)c1OC	62	5	10	92	0.62	89
O=c1cc(N2CCC3(CC2)OCCO3)[nH]c(=O)n1C1CCCCC1	69	2	-1	94	-0.03	99
CCc1nnc(NC(=O)CSc2nc3cccnc3n2C2CCCCC2)s1	82	-6	29*	83	-1.9	73
O=C(NC(=O)c1ccncc1)NC(c1ccccc1)c1ccccc1	94	0	nt	94	-1.2	88
CCCCN(CCCC)c1nc(OC)nc(-n2nnc(C(C)=O)c2C)n1	37*	-6	nt	99	-1.9	80

High-throughput results deposited in PubChem BioAssay by several laboratories.
